Experimental data reported in ChEMBL document CHEMBL1124898, “Novel agents effective against solid tumors: the diarylsulfonylureas. Synthesis, activities, and analysis of quantitative structure-activity relationships” (J Med Chem, 1990).
Converted amounts (≈) assume the structure as drawn.

Tests used:
[1] = Antitumor activity in vivo against the 6C3HED lymphosarcoma, dosed for 8 days at 300 mg/kg; settings: Mus musculus, 192 h
[2] = Antitumor activity in vivo against the 6C3HED lymphosarcoma dosed for 10 days at 300 mg/kg (ip dosing daily for 8 days); assay type: functional; settings: Mus musculus, route intraperitoneal
Method in brief: (§1)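 Tumor fragments (about 1–2 mm) implanted sc via trochar into a subaxillary site of syngeneic mice (C3H, C57BL/6, Balb/C or DBA/2) or Holtz rats. Groups were 7–10 randomized animals. Compound was suspended in 2.5% Emulphor in 0.9% saline and given orally by gavage or ip, usually from the day after implantation. Tumor volume versus untreated controls was measured one day after the final dose and reported as % inhibition. Scoring bands: +++ 95–100%, ++ 80–94%.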

CCRF-CEM = experiment: Concentration required to inhibit growth of CCRF-CEM cells in culture for 72 hr to 50% of control growth; assay type: functional, cell-based; settings: Homo sapiens
[3] = Tested on 6 C3 HED lymphosarcoma and number of drug related deaths/total animals in treatment group was determined at 50 mg/kg dosage administered for 8 days perorally; 3/10; assay type: ADME, organism-based; design: dose 50 mg/kg, route oral; settings: mouse, in vivo, po, 192 h
X5563 = experiment: Antitumor activity in vivo expressed as percent of inhibition in X5563-plasma cell myeloma cell line; assay type: functional, Mus musculus
Method in brief: as §1

Colon 26 = experiment: Antitumor activity in vivo expressed as percent of inhibition in C-26-colon carcinoma cell line; assay type: functional, Mus musculus
Method in brief: as §1

[4] = Tested on 6C3HED lymphosarcoma and percent inhibition was determined at 200 mg/kg dosage administered for 10 days intraperitoneally; assay type: functional; settings: Mus musculus, ip, 240 h, route intraperitoneal
Method in brief: as §1

B16 [5] = experiment: Antitumor activity in vivo expressed as percent of inhibition in B-16-melanoma (solid) cell line; assay type: functional, Mus musculus
Method in brief: as §1

[6] = Tested on CA-755 mammary adenocarcinoma and percent inhibition was determined at 100 mg/kg dosage administered for 10 days intraperitoneally.; assay type: functional; settings: Mus musculus, CA-755, ip, 240 h, route intraperitoneal
Method in brief: as §1

L1210 = experiment: Antitumor activity in vivo and the activity was determined as percent increase in life span determined against L1210V-lymphocytic leukemia tumor cell lines; assay type: functional, Mus musculus
Method in brief: (§2)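 The ascites tumor inoculum of 1 × 10^6 cells was given ip to DBA/2 mice, and treatment started the next day. Compound was suspended in 2.5% Emulphor in 0.9% saline. Groups had 7–10 animals. %ILS = (MDD treated − MDD control)/MDD control × 100. Deaths before the control median day of death were counted as toxic. Values are optimal from at least two experiments.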

C3H = experiment: Antitumor activity in vivo expressed as percent of inhibition in C3H-mammary adenocarcinoma cell line; assay type: functional, Mus musculus
Method in brief: as §1

[7] = Tested on X-5563 multiple myeloma and number of drug related deaths/total animals in treatment group was determined at 100 mg/kg dosage administered for 10 days intraperitoneally; 1/7; assay type: ADME, organism-based; design: dose 100 mg/kg, route intraperitoneal; settings: mouse, in vivo, ip, 240 h
[8] = Antitumor activity in vivo against the 6C3HED lymphosarcoma dosed for 8 days at 200 mg/kg; settings: Mus musculus, 192 h
B16 [9] = experiment: Antitumor activity in vivo and the activity was determined as percent increase in life span determined against B-16-melanoma (ascites) cell lines; assay type: functional, Mus musculus
Method in brief: as §2

[10] = Tested on X-5563 multiple myeloma and number of drug related deaths/total animals in treatment group was determined at 150 mg/kg dosage administered for 10 days orally; 3/10; settings: mouse, in vivo, po, 240 h
[11] = Tested on CA-755 mammary adenocarcinoma and percent inhibition was determined at 150 mg/kg dosage administered for 10 days intraperitoneally.; assay type: functional; settings: Mus musculus, CA-755, po, 240 h; in the assay text read “orally” for “intraperitoneally”
Method in brief: as §1

YOSHIDA = experiment: Antitumor activity in vivo expressed as percent of inhibition in Yoshida-sarcoma (rat) cell line; assay type: functional
Method in brief: as §1

[12] = Tested on 6C3HED lymphosarcoma and percent inhibition was determined at 100 mg/kg dosage administered for 8 days intraperitoneally; assay type: functional; settings: Mus musculus, ip, 192 h, route intraperitoneal
Method in brief: as §1

6C3HED = experiment: Antitumor activity in vivo expressed as percent of inhibition in 6C3HED-lymphosarcoma tumor cell line; assay type: functional, Mus musculus
Method in brief: as §1

[13] = Tested on 6 C3 HED lymphosarcoma and number of drug related deaths/total animals in treatment group was determined at 100 mg/kg dosage administered for 8 days intraperitoneally; 0/10; assay type: ADME, organism-based; design: dose 100 mg/kg, route intraperitoneal; settings: mouse, in vivo, ip, 192 h
[14] = test system: Lewis lung carcinoma cell line; experiment: Antitumor activity in vivo expressed as percent of inhibition in Lewis-lung carcinoma cell line; assay type: functional, Mus musculus
Method in brief: as §1

P388 = experiment: Antitumor activity in vivo and the activity was determined as percent increase in life span determined against P388-lymphocytic leukemia tumor cell lines; assay type: functional, Mus musculus
Method in brief: as §2

[15] = Tested on X-5563 multiple myeloma and percent inhibition was determined at 150 mg/kg dosage administered for 10 days intraperitoneally.; assay type: functional; settings: Mus musculus, X5563, po, 240 h; in the assay text read “orally” for “intraperitoneally”
Method in brief: as §1

[16] = Tested on X-5563 multiple myeloma and percent inhibition was determined at 100 mg/kg dosage administered for 10 days intraperitoneally.; assay type: functional; settings: Mus musculus, X5563, ip, 240 h, route intraperitoneal
Method in brief: as §1

[17] = Tested on 6C3HED lymphosarcoma and percent inhibition was determined at 50 mg/kg dosage administered for 8 days intraperitoneally; assay type: functional; settings: Mus musculus, po, 192 h, in the assay text read “orally” for “intraperitoneally”
Method in brief: as §1

CA-755 = experiment: Antitumor activity in vivo expressed as percent of inhibition in CA-755-mammary adenocarcinoma tumor cell line; assay type: functional, Mus musculus
Method in brief: as §1

[18] = Tested on 6 C3 HED lymphosarcoma and number of drug related deaths/total animals in treatment group was determined at 200 mg/kg dosage administered for 8 days perorally; 1/10; assay type: ADME, organism-based; design: dose 200 mg/kg, route oral; settings: mouse, in vivo, po, 192 h
[19] = Tested on CA-755 mammary adenocarcinoma and percent inhibition was determined at 50 mg/kg dosage administered for 10 days intraperitoneally.; assay type: functional; settings: Mus musculus, CA-755, ip, 240 h, route intraperitoneal
Method in brief: as §1

[20] = Tested on 6C3HED lymphosarcoma and percent inhibition was determined at 200 mg/kg dosage administered for 8 days intraperitoneally; assay type: functional; settings: Mus musculus, po, 192 h, in the assay text read “orally” for “intraperitoneally”
Method in brief: as §1

P1534J = experiment: Antitumor activity in vivo expressed as percent of inhibition in P1534J-lymphatic leukemia cell line; assay type: functional, Mus musculus
[21] = Tested on 6 C3 HED lymphosarcoma and number of drug related deaths/total animals in treatment group was determined at 200 mg/kg dosage administered for 10 days intraperitoneally; 1/10; assay type: ADME, organism-based; design: dose 200 mg/kg, route intraperitoneal; settings: mouse, in vivo, ip, 240 h
M-5 (Mus musculus) = experiment: Antitumor activity in vivo expressed as percent of inhibition in M-5-ovarian carcinoma cell line
[22] = Antitumor activity in vivo against the 6C3HED lymphosarcoma dosed for 10 days at 275 mg/kg; assay type: functional; settings: Mus musculus, 192 h, in the assay text read “8 days” for “10 days”
Method in brief: as §1

[23] = Antitumor activity in vivo against the 6C3HED lymphosarcoma dosed for 10 days at 225 mg/kg; assay type: functional; settings: Mus musculus, 192 h, in the assay text read “8 days” for “10 days”
Method in brief: as §1

[24] = Antitumor activity in vivo against the 6C3HED lymphosarcoma dosed for 10 days at 270 mg/kg; assay type: functional; settings: Mus musculus, 192 h, in the assay text read “8 days” for “10 days”
Method in brief: as §1

[25] = Antitumor activity in vivo against the 6C3HED lymphosarcoma dosed for 10 days at 300 mg/kg (intraperitoneal dosing for 8 days); assay type: functional; settings: Mus musculus, ip
Method in brief: as §1

[26] = Antitumor activity in vivo against the 6C3HED lymphosarcoma dosed for 10 days at 1600 mg/kg (intraperitoneal dosing for 8 days); assay type: functional; settings: Mus musculus, ip
Method in brief: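 Solid tumor fragments of about 1–2 mm were implanted sc by trochar into the subaxillary site of syngeneic mice. Treatment began the day after implantation. Compound was suspended in 2.5% Emulphor in 0.9% saline and given ip. Groups had 7–10 randomized animals. Percent inhibition of growth was scored from tumor volume versus controls one day after the final dose.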

[27] = Antitumor activity in vivo against the 6C3HED lymphosarcoma dosed for 10 days at 600 mg/kg; assay type: functional; settings: Mus musculus, 192 h, in the assay text read “dosed for 8 days” for “dosed for 10 days”
Method in brief: as §1

Work on `Cc1ccc(S(=O)(=O)/N=C(\S)Nc2ccc(Cl)cc2)cc1` yielded an inhibition in vivo at 300 mg/kg [1] of 35%, an inhibition in vivo at 300 mg/kg [2] of 45% and an IC50 (CCRF-CEM) of 12.9 µg/mL (≈ 37.8 µM).

`Cc1ccc(S(=O)(=O)NC(=O)Nc2ccc(C(F)(F)F)cc2)cc1` showed a Toxic/total [3] of 3, an Inhibition (X5563) of 79% and an Inhibition (Colon 26) of 94%. It also gave an inhibition in vivo at 200 mg/kg [4] of 49%, an Inhibition (B16 [5]) of under 60% and an inhibition in vivo at 100 mg/kg [6] of 13%. For the same molecule, the Increase in life-span (L1210) was under 50%, the Inhibition (C3H) was 94% and the Toxic/total [7] was 1. It also gave an inhibition in vivo at 200 mg/kg [8] of 100%, an Increase in life-span (B16 [9]) of under 50% and a Toxic/total [10] of 3. For the same molecule, the inhibition in vivo at 150 mg/kg [11] was 94%, the Inhibition (YOSHIDA) was 94% and the inhibition in vivo at 100 mg/kg [12] was 81%. The Inhibition (6C3HED) was 100%, the Toxic/total [13] was 0 and the Inhibition [14] was 79%. For the same molecule, the Increase in life-span (P388) was under 50%, the inhibition in vivo at 150 mg/kg [15] was 77% and the inhibition in vivo at 100 mg/kg [16] was 64%. The inhibition in vivo at 50 mg/kg [17] was 84%, the Inhibition (CA-755) was 94% and the Toxic/total [18] was 1. It also gave an inhibition in vivo at 50 mg/kg [19] of 87%, an inhibition in vivo at 200 mg/kg [20] of 100% and an IC50 (CCRF-CEM) of 5.3 µg/mL (≈ 14.8 µM). For the same molecule, the Inhibition (P1534J) was 100%, the Toxic/total [21] was 1 and the Inhibition (M-5 (Mus musculus)) was 94%.

`Cc1ccc(S(=O)(=O)NC(=O)Nc2ccccc2)cc1` gave an inhibition in vivo at 275 mg/kg [22] of 44% and an IC50 (CCRF-CEM) of over 20 µg/mL.

`O=C(Nc1ccccc1)NS(=O)(=O)c1ccccc1` gave an inhibition in vivo at 225 mg/kg [23] of 35% and an IC50 (CCRF-CEM) of over 20 µg/mL.

For `O=C(Nc1cccc(C(F)(F)F)c1)NS(=O)(=O)c1ccc([N+](=O)[O-])cc1`, the inhibition in vivo at 270 mg/kg [24] was 20% and the IC50 (CCRF-CEM) was over 20 µg/mL.

In the case of `O=C(NC(=O)c1ccccc1)Nc1ccc(Cl)cc1`, the inhibition in vivo at 300 mg/kg [1] is reported as 7%, the IC50 (CCRF-CEM) is reported as over 20 µg/mL and the inhibition in vivo at 300 mg/kg [25] is reported as 0%.

Molecule `O=C(NC(=O)c1c(F)cccc1F)Nc1ccc(Cl)cc1` [DIFLUBENZURON] has an inhibition in vivo at 1600 mg/kg [26] of 33%, an inhibition in vivo at 300 mg/kg [1] of 6% and an IC50 (CCRF-CEM) of over 20 µg/mL.

For `CCCCNC(=O)NS(=O)(=O)c1ccc(C)cc1` [TOLBUTAMIDE], the inhibition in vivo at 600 mg/kg [27] was 45%.
